Laboratory results: ChEMBL document CHEMBL4513216, “Probing the Open Global Health Chemical Diversity Library for Multistage-Active Starting Points for Next-Generation Antimalarials” (ACS Infect Dis, 2020)

Assay: Toxicity liver stage against HepG2, at 10uM
Format: cell-based
Set-up: test concentration 10 uM, cell line HepG2-A16-CD81EGFP
Settings: human, HepG2-A16-CD81EGFP cells; read-out: INHIBITION
How it was run: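 Uninfected HepG2-A16-CD81EGFP cells, 3 × 10^3 per well, 1536-well, plated on prespotted compound at 10 μM final, parasite-free screening media added to match infected plates; puromycin 10 μM positive, DMSO 0.5% negative; run in parallel with 48 h PbLuc assay at 37 °C, 5% CO2; viability by CellTiter-Glo luminescence, normalized to controls.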

Structure (SMILES) | cytotoxicity at 10 µM
CC[C@H]1COCCN1C(=O)c1cnc(N2CCN(C)CC2)nc1C | -12.4%
CC(=O)c1cccc(-c2nc3c([nH]2)CCNC3)c1F | -50.5%
CCC(NC(=O)CCCN1CCCCC1)c1cn2cccnc2n1 (stereo unspecified) | 8.09%
Cc1ccc(OCC(=O)N2CCOCC(O)(CN3CCCC3)C2)cc1C (stereo unspecified) | -4.05%
COc1ncccc1CN1CC[C@@]2(O)CCN(C(=O)C3CCC3)C[C@H]2C1 | 9.31%
CN(C)C[C@H]1C[C@H](CO)CN(C(=O)c2cc(S(N)(=O)=O)ccc2F)C1 | 11.9%
Cc1ncc(C(=O)N2CC[C@@]3(O)CCN(C(=O)N(C)C)C[C@H]3C2)cn1 | -46.3%
COCC(=O)NCC1CCCN(Cc2cc3ccccc3[nH]2)C1 (stereo unspecified) | 7.32%
Cc1ccc(CN2CCOCS2(=O)=O)cc1F | 9.52%
CN(CCC1CCOCC1)[C@@H]1c2ccccc2C2(CCNCC2)[C@H]1O | -3.23%
c1nc2c(c(NC3COC4(CCCC4)C3)n1)CCNCC2 (stereo unspecified) | 0.383%
CC(C)N1CCN(C(=O)c2csc3nc(-c4ccc(Cl)cc4)cn23)CC1 | 1.98%
CC(C)NCc1cccnc1N1CCN(c2ccccn2)CC1 | -3.85%
Cc1ccc(-c2ccnc(NCC(O)c3ccc(O)cc3)n2)c(C)n1 (stereo unspecified) | 0.781%
CC(C)c1nccn1C(C)C(=O)N1CCN(S(C)(=O)=O)CC1 (stereo unspecified) | -4.32%
CC(C)(C)CN1CCC(c2nnc(Cn3ccnc3)n2C2CC2)CC1 | -5.02%
Cc1nnc(CN(C)CC2(O)CCCN(CCC3CCCCC3)C2=O)o1 (stereo unspecified) | 17.1%
Cc1cnc2c(C(=O)N3CCCC(OCc4ccccn4)C3)cnn2c1 (stereo unspecified) | -5.2%
O=C(C1CC2(CCNCC2)CN1)N1CCN(c2ccccc2)CC1 (stereo unspecified) | -8.6%

Structure (SMILES) | cytotoxicity at 10 µM
COCCCN1CC2(CCCN(c3ncc(Cl)cc3F)C2)CCC1=O (stereo unspecified) | -13.1%
CCCn1cc(S(=O)(=O)N[C@H]2CN(CC(N)=O)C[C@@H]2C2CC2)cn1 | -11.7%
CC(=O)NCC1CCN(CC2CCOc3ccccc3C2)CC1 (stereo unspecified) | 10.3%
CCC[C@@H]1CN(S(=O)(=O)c2ccc(C)c(F)c2)C[C@H]1N(C)C | 26.7%
Cc1cc(C)n(-c2cc(N3CCN(C(=O)C(C)(C)C)CC3)nc(C)n2)n1 | 37.1%
CS(=O)(=O)N1CCC(C(=O)NC(Cc2ccsc2)c2nccs2)CC1 (stereo unspecified) | 4.04%
Cc1ccccc1-c1cncc(C2CCN(C)CC2)n1 | -6.13%
O=C(CN1CCC(c2ccccc2)C1)NCC(F)(F)F (stereo unspecified) | -5.28%
Cc1cc(C)c(CNC(=O)NCc2ccncc2)c(=O)[nH]1 | -5.59%
CCc1ccc(C(=O)N2CCN(CC(O)c3ccccc3)CC2)o1 (stereo unspecified) | -2.54%
OC(COCc1ccccc1)CN1CCC(c2ccn[nH]2)CC1 (stereo unspecified) | -13.6%
OC(COc1ccc(F)cc1)CN1CCC(c2ccn[nH]2)CC1 (stereo unspecified) | 0.923%
CCn1ncc2c1CCCC2NCc1cc(OC)cc(OC)c1 (stereo unspecified) | 3.24%
Cc1cc(C(=O)NS(C)(=O)=O)c(C)n1-c1ccccc1 | -8.81%
COc1cccc(CNC(=O)CN2CCCC(Cn3cncn3)C2)c1 (stereo unspecified) | -18.2%
Cc1ccc(NC2CCN(C(=O)c3ccc(Cl)cc3F)CC2)nn1 | -17.7%
Cc1oc(C(=O)O)cc1S(=O)(=O)Nc1cc(Cl)ccc1F | -12%
CCc1nc(CN2CCCN(C(=O)c3cnc[nH]3)CC2)cs1 | -9.39%
Cc1cc(C)n(CC2CCCN2C(=O)c2cccc3[nH]ncc23)n1 (stereo unspecified) | -5.55%

Structure (SMILES) | cytotoxicity at 10 µM
CN(C(=O)NCCCN1CCCC1)C1CCN(c2ccccc2)C1=O (stereo unspecified) | 0.864%
CCc1cc(C(=O)N2CCC(Nc3ccc(C)nn3)CC2)sc1C | -1.03%
CC1(C)CN(C(=O)NCCc2ccn(-c3ccccc3)n2)CCO1 | 2.21%
CC(C)NC(=O)C1CN(Cc2ccsc2)Cc2ccnn2C1 (stereo unspecified) | -5.03%
NC(=O)N1CC[C@H](O)[C@@H]1Cc1cccnc1 | 1.72%
O=C(O)c1cc2c(nc1-c1cncnc1)CCN(C1CCOC1)CC2 (stereo unspecified) | -1.61%
c1ccc(CN2C[C@@H]3OCCN(c4ncccn4)[C@@H]3C2)nc1 | 3.86%
CN(C)Cc1cc(C2CCCCN2S(=O)(=O)c2cccc(Cl)c2)nn1C (stereo unspecified) | -8.63%
c1cnc(N2CCO[C@H]3CN(Cc4c[nH]cn4)C[C@H]32)cn1 | 9.49%
CCN(CC)Cc1cn2c(n1)CN(C(=O)c1cc(C)on1)CC2 | 6.17%
O=C(C1CN(c2ncc(F)cn2)CC12CCOCC2)N1CC=CC1 (stereo unspecified) | 9.49%
Cn1ccnc1CN1C[C@H](N2CCOCC2)[C@@H]2OCCC[C@@H]21 | 7.19%
O=C(c1cc[nH]n1)N1CCC(F)(F)C2(CCN(c3ccccn3)C2)C1 (stereo unspecified) | 2.38%
O=C1CO[C@@H]2CN(Cc3cccs3)C[C@H]2N1Cc1cccnc1 | -77.6%
Cn1ccnc1CN1CCCC2(CCN(CC3CCCO3)CC2)C1 (stereo unspecified) | -76.7%
CCS(=O)(=O)N1CCN(Cc2cccnc2)c2nc(C)ccc2C1 | -70.3%
CN(Cc1cccs1)C1CCC[C@@H]2CN(C(=O)c3cnccn3)C[C@H]12 (stereo partly specified) | 16.7%
O=C(Cc1cnccn1)N1C[C@@H]2CC[C@H]1CN(Cc1cscn1)C2 | 1.88%
